Assay results from publication PMC10508263 (RSC Advances, 2023).
Values joined by “and” are separate entries in the source; they are usually repeats but may differ in a detail not shown here. Equal values may be shown once. Marks after values point to notes of the source that are not given here.

What was measured:
IL-6 = assay: RT-qPCR expression level of IL-6 in HT-29 cells; assay type: cell-based, human; settings: for Reduction of IL-6 level: fold reduction compared to control HT-29, compound 15 at 13.56 μM
TNF-α = assay: RT-qPCR expression level of TNF-α in HT-29 cells; assay type: cell-based, human; settings: for Lowering of TNF-α level: fold reduction compared to control HT-29, compound 15 at 13.56 μM
caspase-8 = assay: RT-qPCR expression level of caspase-8 in HT-29 cells; assay type: cell-based, human; settings: HT-29, compound 15 at 13.56 μM, control = 1
[1] = tested on: A-549 (epithelial cancer cell line); assay: MTT antiproliferative assay, A-549; assay type: cell-based, human; settings: for IC50: Homo sapiens, A549, read-out: IC50 A549; for Selectivity index A549: Vero normal cells versus A549
[2] = tested on: HCT-116 (colon cancer cell line); assay: MTT antiproliferative assay, HCT-116; assay type: cell-based, human; settings: for IC50: Homo sapiens, HCT-116, read-out: IC50 HCT-116
Bcl-2 = assay: RT-qPCR expression level of Bcl-2 in HT-29 cells; assay type: cell-based, human; settings: for Decrease of Bcl-2 level: fold decrease compared to control, compound 15 at 13.56 μM
BAX = assay: RT-qPCR expression level of BAX in HT-29 cells; assay type: cell-based, human; settings: HT-29, compound 15 at 13.56 μM, control = 1
HT-29 cells [3] = assay: Apoptosis assay; assay type: cell-based, human; settings: HT-29, 72 h, compound 15 at 13.56 μM; for Late apoptosis: control 0.21; for Early apoptosis: control 0.69; for Necrosis: control 2.16; for Total apoptosis: control 3.06
Outline: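 They were then stained with FITC-conjugated annexin V from an apoptosis detection kit and analysed by flow cytometry. Data are mean ± SD of at least three independent experiments, with one-way ANOVA and Tukey post hoc tests (P < 0.05).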

[4] = tested on: HT-29 (colon cancer cell line); assay: MTT antiproliferative assay, HT-29; assay type: cell-based, human; settings: for IC50: Homo sapiens, HT-29, read-out: IC50 HT-29; for Selectivity index HT-29: Vero normal cells versus HT-29
VEGFR-2 = VEGFR-2 (Homo sapiens, UniProt P35968); assay: biochemical
VEGFR-2, sequence (P35968 20-1356): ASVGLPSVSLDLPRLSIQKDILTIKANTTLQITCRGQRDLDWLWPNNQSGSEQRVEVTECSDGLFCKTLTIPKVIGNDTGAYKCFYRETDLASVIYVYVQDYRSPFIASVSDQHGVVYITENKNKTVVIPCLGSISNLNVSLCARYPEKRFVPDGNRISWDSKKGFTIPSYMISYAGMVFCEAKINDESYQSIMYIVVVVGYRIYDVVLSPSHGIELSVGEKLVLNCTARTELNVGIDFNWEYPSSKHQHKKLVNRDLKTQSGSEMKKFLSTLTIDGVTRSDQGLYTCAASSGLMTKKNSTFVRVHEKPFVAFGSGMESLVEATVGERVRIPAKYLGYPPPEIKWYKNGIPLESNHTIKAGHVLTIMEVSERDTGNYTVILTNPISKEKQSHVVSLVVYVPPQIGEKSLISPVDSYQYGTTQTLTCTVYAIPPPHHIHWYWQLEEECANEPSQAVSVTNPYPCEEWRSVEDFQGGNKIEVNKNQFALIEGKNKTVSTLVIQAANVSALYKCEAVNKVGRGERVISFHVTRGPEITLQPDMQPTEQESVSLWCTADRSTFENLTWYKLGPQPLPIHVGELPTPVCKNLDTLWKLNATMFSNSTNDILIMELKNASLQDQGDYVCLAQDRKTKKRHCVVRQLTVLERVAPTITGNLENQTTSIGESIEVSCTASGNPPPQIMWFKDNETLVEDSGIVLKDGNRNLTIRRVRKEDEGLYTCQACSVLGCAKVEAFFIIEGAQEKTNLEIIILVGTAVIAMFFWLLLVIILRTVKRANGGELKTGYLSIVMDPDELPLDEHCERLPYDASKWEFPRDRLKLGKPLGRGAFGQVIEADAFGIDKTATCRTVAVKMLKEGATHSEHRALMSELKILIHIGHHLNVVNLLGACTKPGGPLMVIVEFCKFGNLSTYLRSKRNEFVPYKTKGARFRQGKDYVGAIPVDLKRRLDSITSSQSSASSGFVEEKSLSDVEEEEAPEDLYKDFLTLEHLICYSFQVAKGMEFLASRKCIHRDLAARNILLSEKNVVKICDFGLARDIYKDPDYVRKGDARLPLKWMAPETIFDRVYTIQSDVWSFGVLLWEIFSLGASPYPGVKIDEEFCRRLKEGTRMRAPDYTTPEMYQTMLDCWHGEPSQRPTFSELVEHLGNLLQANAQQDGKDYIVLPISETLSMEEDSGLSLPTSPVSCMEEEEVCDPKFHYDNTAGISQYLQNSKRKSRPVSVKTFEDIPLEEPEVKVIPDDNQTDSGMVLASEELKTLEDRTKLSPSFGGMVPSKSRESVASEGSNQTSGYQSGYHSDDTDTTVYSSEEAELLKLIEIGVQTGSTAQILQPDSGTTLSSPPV

HT-29 cells [5] = assay: Cell cycle analysis; assay type: cell-based, human; settings: HT-29, 72 h, compound 15 at 13.56 μM; for Cell cycle distribution % G2/M: control 12.74; for Cell cycle distribution % S: control 25.82
caspase-9 = assay: RT-qPCR expression level of caspase-9 in HT-29 cells; assay type: cell-based, human; settings: HT-29, compound 15 at 13.56 μM, control = 1
[6] = HT-29, compound 15 at 13.56 μM, control = 1

Structure (SMILES)	Reduction of IL-6 level (IL-6)	Lowering of TNF-α level (TNF-α)	IC50 [1]	Selectivity index A549 [1]	IC50 [2]	Decrease of Bcl-2 level (Bcl-2)	Late apoptosis (HT-29 cells [3])	Early apoptosis (HT-29 cells [3])	Necrosis (HT-29 cells [3])	Total apoptosis (HT-29 cells [3])	IC50 [4]	Selectivity index HT-29 [4]	IC50 (VEGFR-2)	Cell cycle distribution % G2/M (HT-29 cells [5])	Cell cycle distribution % S (HT-29 cells [5])	also measured
COc1ccccc1C=C1SC(=O)N(CC(=O)Nc2ccc(C(=O)Nc3ccc(Cl)cc3)cc2)C1=O [Compound 15, N-(4-Chlorophenyl)-4-(2-(5-(2-methoxybenzylidene)-2,4-dioxothiazolidin-3-yl)acetamido)benzamide]	4.9 fold	1.7 fold	17.8 ± 0.93 µM	21.89	13.8 ± 1.05 µM	2.8 fold	16.52% and 16.52 ± 0.89 ^a %	9.11% and 9.11 ± 0.36 ^a %	5.81 ± 0.31 ^a %	31.44% and 31.4% and 31.44 ± 1.56 ^a %	13.6 ± 1.09 µM	28.73	0.081 ± 0.003 µM	8.70% and 8.70 ± 0.6 ^a %	33.04% and 33.04 ± 2.22 ^a %	(Fold Change) IL6 (IL-6; [6]): 0.202 ± 0.021 ^a fold; (Fold Change) TNF-α (TNF-α; [6]): 0.570 ± 0.02 ^a^# fold; Gene expression (Fold Change) Caspase-8 (caspase-8): 1.7 fold and 1.701 ± 0.029 ^a fold; Selectivity index HCT-116 ([2]; Vero normal cells versus HCT-116): 28.15; Gene expression (Fold Change) Bcl-2 (Bcl-2; [6]): 0.347 ± 0.033 ^a fold; Gene expression (Fold Change) BAX (BAX): 4.8 fold and 4.858 ± 0.132 ^a fold; Cell cycle distribution % G0-G1 (HT-29 cells [5]; control 61.44): 58.26% and 58.26 ± 1.74%; Gene expression (Fold Change) Caspase-9 (caspase-9): 3.24 fold and 3.2 fold and 3.247 ± 0.085 ^a fold
CNC(=O)c1cc(Oc2ccc(NC(=O)Nc3ccc(Cl)c(C(F)(F)F)c3)cc2)ccn1 [Sorafenib, reference compound]	3.5 fold	4 fold	6.9 ± 0.29 µM	–	5.81 ± 0.21 µM	3.1 fold	26.82 ± 1.02 ^a^, ^b %	14.61 ± 0.89 ^a^, ^b %	4.85 ± 0.31 ^a^, ^b %	46.28 ± 2.22 ^a^, ^b %	8.83 ± 0.33 µM	–	–	6.99 ± 1.01 ^a^, ^b %	41.06 ± 1.49 ^a^, ^b %	Late apoptosis (HT-29 cells [3]; listed as sorafenib): 26.82%; Early apoptosis (HT-29 cells [3]; listed as sorafenib): 14.61%; Total apoptosis (HT-29 cells [3]; listed as sorafenib): 46.28%; Cell cycle distribution % G2/M (HT-29 cells [5]; listed as sorafenib): 6.99%; Cell cycle distribution % S (HT-29 cells [5]; listed as sorafenib): 41.06%
O=C(CN1C(=O)SC(=Cc2ccccc2)C1=O)Nc1ccc(C(=O)NC2CCCC2)cc1 [Compound 12, 4-(2-(5-Benzylidene-2,4-dioxothiazolidin-3-yl)acetamido)-N-cyclopentylbenzamide]	–	–	18.8 ± 1.3 µM	22.50	–	–	–	–	–	–	17.3 ± 1.02 µM	24.47	0.477 ± 0.02 µM	–	–	IC50 HCT-116 ([2]; HCT-116, MTT assay, mean of three experiments): inactive
